# Key:
# [1] = test system: Phosphatidylinositol 4,5-bisphosphate 3-kinase catalytic subunit alpha isoform (Homo sapiens), P42336 [H1047R]; assay: Inhibition of PI3Kalpha H1047R mutant in human HCT116 cells assessed as inhibition of Akt phosphorylation at S473 residue relative to DMSO; assay type: cell-based; details: HCT-116
# How it was run: (§1)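 AKT activation was read as pAKT on immunoblots of lysates from compound-treated HCT116-WT and HCT116-MUT cells, tested at a single concentration. Lysate protein was measured by the […]. Blots were blocked in 5% milk/TBST, probed with primary antibody (1:1000) and HRP secondary (1:1000), and developed by ECL. Band areas were quantified relative to DMSO.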
# [2] = target: Phosphatidylinositol 4,5-bisphosphate 3-kinase catalytic subunit alpha isoform (Homo sapiens) (UniProt P42336); assay: Inhibition of PI3Kalpha in human HCT116 cells assessed as increase in PARP cleavage relative to LY294002; assay type: cell-based; details: HCT-116
# Phosphatidylinositol 4,5-bisphosphate 3-kinase catalytic subunit alpha isoform (Homo sapiens), sequence (P42336 whole entry, canonical isoform): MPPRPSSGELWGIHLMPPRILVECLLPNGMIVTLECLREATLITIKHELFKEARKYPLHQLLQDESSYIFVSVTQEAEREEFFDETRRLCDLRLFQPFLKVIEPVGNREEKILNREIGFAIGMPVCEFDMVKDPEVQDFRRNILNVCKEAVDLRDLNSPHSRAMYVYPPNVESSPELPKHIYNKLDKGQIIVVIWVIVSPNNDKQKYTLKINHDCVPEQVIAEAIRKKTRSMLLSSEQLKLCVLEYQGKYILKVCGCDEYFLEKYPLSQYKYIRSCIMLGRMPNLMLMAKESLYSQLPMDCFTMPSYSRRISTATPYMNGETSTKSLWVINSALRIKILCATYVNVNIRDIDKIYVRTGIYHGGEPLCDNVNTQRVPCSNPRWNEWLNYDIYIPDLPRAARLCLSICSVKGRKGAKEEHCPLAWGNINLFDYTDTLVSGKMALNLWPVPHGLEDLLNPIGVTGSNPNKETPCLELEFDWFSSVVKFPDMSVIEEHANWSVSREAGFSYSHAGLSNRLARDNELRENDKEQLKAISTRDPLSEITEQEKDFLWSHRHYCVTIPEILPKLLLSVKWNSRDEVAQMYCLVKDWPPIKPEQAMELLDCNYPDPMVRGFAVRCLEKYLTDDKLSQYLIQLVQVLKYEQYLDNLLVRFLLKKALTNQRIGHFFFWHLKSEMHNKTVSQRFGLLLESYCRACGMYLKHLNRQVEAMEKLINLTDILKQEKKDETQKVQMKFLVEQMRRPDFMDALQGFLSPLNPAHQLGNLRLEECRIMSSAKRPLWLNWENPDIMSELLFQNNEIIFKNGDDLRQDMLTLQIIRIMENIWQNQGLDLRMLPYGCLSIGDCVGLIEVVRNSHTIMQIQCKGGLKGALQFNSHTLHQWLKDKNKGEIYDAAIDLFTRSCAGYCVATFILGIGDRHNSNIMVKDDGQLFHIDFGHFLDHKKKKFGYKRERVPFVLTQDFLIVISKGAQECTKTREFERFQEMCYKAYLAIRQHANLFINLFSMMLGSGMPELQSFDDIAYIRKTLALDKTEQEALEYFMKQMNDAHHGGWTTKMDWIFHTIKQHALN
# How it was run: (§2)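 Apoptosis was assessed in HCT116-WT and HCT116-MUT cells, each treated with compound at a single concentration, by immunoblot for the 88 kDa cleaved PARP product. Blots were blocked in 5% milk/TBST, probed with primary antibody (1:1000) and peroxidase secondary (1:1000), and developed by ECL. Band areas were quantified by densitometry relative to LY294002.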
# [3] = test system: HCT-116; assay: Growth inhibition of human HCT116 cells by MTT assay; assay type: functional, cell-based
# How it was run: (§3)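 Growth of parental (WT) and H1047R-mutant HCT116 cells was measured by MTT assay, with absorbance read at 570 nm.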
# [4] = test system: Phosphatidylinositol 4,5-bisphosphate 3-kinase catalytic subunit alpha isoform (Homo sapiens), P42336 [H1047R]; assay: Inhibition of PI3Kalpha H1047R mutant in human HCT116 cells assessed as increase in PARP cleavage relative to LY294002; assay type: cell-based; details: HCT-116; how it was run: as §2
# [5] = test system: HCT-116; assay: Growth inhibition of human HCT116 cells expressing PI3Kalpha H1047R mutant by MTT assay; assay type: functional, cell-based; how it was run: as §3
# [6] = test system: HCT-116; assay: Selectivity index, ratio of IC50 for human HCT116 cell to IC50 for PI3Kalpha H1047R mutant expressing human HCT116 cell; assay type: functional
# [7] = target: Phosphatidylinositol 4,5-bisphosphate 3-kinase catalytic subunit alpha isoform (Homo sapiens) (UniProt P42336); assay: Inhibition of PI3Kalpha in human HCT116 cells assessed as inhibition of Akt phosphorylation at S473 residue relative to DMSO; assay type: cell-based; details: HCT-116; how it was run: as §1
# [8] = target: Phosphatidylinositol 4,5-bisphosphate 3-kinase catalytic subunit alpha isoform (Homo sapiens) (UniProt P42336); assay: Inhibition of PI3Kalpha in human HCT116 cells relative to LY294002; assay type: cell-based; details: HCT-116
# How it was run: (§4)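 PI3K kinase activity was assayed in lysates of compound-treated HCT116-WT and HCT116-MUT cells, using a single compound concentration. Cells were washed with PBS, lysed, and the supernatants were collected by centrifugation for 15 min. Resulting band areas were quantified densitometrically relative to LY294002.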
# [9] = test system: Phosphatidylinositol 4,5-bisphosphate 3-kinase catalytic subunit alpha isoform (Homo sapiens), P42336 [H1047R]; assay: Inhibition of PI3Kalpha H1047R mutant in human HCT116 cells relative to LY294002; assay type: cell-based; details: HCT-116; how it was run: as §4
# Phosphatidylinositol 4,5-bisphosphate 3-kinase catalytic subunit alpha isoform (Homo sapiens), P42336 [H1047R], sequence (P42336 whole entry H1047R, canonical isoform): as the sequence (P42336 whole entry, canonical isoform) above, with H1047R counted along it
Structure (SMILES),fold change (FC) [1],fold change (FC) [2],IC50 [3],fold change (FC) [4],IC50 [5],fold change (FC) [7],fold change (FC) [8],fold change (FC) [9],Ratio IC50 [6]
O=C(Nc1ccc(F)cc1)c1c(O)c2cc(F)ccc2[nH]c1=O,0.86,1.01,15 µM,1.37,6.9 µM,0.95,0.65,0.59,2.2
O=c1cc(N2CCOCC2)oc2c(-c3ccccc3)cccc12,0.41,–,–,–,–,0.01,–,–,–
O=C(NCc1ccccc1)c1cc2ccccc2[nH]c1=O,0.13,0.92,420 µM,0.05,330 µM,0.09,0.14,0.8,–
Cc1ccc(NC(=O)c2c(O)c3cc(C)ccc3[nH]c2=O)cc1,0.41,1,27 µM,1.14,5.6 µM,1.66,0.75,0.79,4.8
O=C(NCc1ccccc1)c1cnc2ccccc2c1O,0.2,0.71,24 µM,0.2,19 µM,1,0.56,0.88,–

# Further compounds by falling IC50 [3], results first:
fold change (FC) [1],fold change (FC) [2],IC50 [3],fold change (FC) [4],IC50 [5],fold change (FC) [7],fold change (FC) [8],fold change (FC) [9],Structure (SMILES),Ratio IC50 [6]
–,–,110 µM,–,100 µM,–,–,–,Cn1c(=O)c(C(=O)Nc2ccccc2)c(O)c2ccccc21,–
0.3,0.81,65 µM,0.06,120 µM,1.59,0.7,0.87,O=C(NCc1ccccc1)c1cnc2ccccc2c1,–
0.44,0.01,64 µM,3.9,6.3 µM,1.66,0.82,0.64,COc1ccc(NC(=O)c2c(O)c3cc(OC)ccc3[nH]c2=O)cc1,10
1.23,0.88,22 µM,5.05,3.6 µM,1.6,0.69,0.75,O=C(Nc1ccccc1F)c1c(O)c2cccc(F)c2[nH]c1=O,6
0.4,0.01,9.4 µM,4.99,2.5 µM,0.11,0.89,0.71,O=C(Nc1ccccc1)c1c(O)nc2ccccc2c1O,3.8
0.51,0.4,6.5 µM,1.35,0.28 µM,1.01,0.75,0.9,O=C(Nc1cccc(F)c1)c1c(O)c2ccc(F)cc2[nH]c1=O,23

# Reference: ChEMBL document CHEMBL2203278, “N-Phenyl-4-hydroxy-2-quinolone-3-carboxamides as selective inhibitors of mutant H1047R phosphoinositide-3-kinase (PI3Kα)” (Bioorg Med Chem, 2012)
